# Active and inactive are the calls of the source. The calls are words filed in the database; no cut-off is given here.
# Tests used:
# [1] = target: T1, Glycogen phosphorylase, muscle form (Oryctolagus cuniculus, UniProt P00489); experiment: Inhibition of rabbit muscle glycogen phosphorylase b
# T1 sequence (P00489 whole entry): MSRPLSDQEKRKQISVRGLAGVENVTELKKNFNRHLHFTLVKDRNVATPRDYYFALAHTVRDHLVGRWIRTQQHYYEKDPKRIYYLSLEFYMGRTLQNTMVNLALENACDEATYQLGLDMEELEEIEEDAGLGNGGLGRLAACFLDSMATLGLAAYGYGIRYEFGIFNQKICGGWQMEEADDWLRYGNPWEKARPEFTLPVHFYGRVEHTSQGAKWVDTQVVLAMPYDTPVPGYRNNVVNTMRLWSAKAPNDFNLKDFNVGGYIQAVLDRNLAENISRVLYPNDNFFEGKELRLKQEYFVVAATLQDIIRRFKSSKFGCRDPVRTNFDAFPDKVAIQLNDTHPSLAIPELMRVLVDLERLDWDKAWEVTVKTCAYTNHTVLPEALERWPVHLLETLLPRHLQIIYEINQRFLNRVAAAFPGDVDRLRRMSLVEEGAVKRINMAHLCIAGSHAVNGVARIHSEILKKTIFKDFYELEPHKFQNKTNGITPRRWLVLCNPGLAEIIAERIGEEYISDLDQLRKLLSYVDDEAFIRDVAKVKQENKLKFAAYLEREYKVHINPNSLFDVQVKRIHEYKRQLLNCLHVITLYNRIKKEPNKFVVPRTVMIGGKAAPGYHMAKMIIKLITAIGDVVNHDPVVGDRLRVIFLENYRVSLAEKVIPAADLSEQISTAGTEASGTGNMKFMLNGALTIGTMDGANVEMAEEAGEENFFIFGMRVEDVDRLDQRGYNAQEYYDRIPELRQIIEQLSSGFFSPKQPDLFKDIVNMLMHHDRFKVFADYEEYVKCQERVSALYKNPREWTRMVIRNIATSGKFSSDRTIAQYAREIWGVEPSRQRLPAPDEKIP
# [2] = target: T2, Glycogen phosphorylase, liver form (Rattus norvegicus, UniProt P09811); experiment: Inhibition of glycogen phosphorylase in Wistar rat hepatocytes assessed as decrease in glucagon stimulated glucose release after 3 hrs by glucose oxidase method; assay type: cell-based, Hepatocyte
# T2 sequence (P09811 whole entry): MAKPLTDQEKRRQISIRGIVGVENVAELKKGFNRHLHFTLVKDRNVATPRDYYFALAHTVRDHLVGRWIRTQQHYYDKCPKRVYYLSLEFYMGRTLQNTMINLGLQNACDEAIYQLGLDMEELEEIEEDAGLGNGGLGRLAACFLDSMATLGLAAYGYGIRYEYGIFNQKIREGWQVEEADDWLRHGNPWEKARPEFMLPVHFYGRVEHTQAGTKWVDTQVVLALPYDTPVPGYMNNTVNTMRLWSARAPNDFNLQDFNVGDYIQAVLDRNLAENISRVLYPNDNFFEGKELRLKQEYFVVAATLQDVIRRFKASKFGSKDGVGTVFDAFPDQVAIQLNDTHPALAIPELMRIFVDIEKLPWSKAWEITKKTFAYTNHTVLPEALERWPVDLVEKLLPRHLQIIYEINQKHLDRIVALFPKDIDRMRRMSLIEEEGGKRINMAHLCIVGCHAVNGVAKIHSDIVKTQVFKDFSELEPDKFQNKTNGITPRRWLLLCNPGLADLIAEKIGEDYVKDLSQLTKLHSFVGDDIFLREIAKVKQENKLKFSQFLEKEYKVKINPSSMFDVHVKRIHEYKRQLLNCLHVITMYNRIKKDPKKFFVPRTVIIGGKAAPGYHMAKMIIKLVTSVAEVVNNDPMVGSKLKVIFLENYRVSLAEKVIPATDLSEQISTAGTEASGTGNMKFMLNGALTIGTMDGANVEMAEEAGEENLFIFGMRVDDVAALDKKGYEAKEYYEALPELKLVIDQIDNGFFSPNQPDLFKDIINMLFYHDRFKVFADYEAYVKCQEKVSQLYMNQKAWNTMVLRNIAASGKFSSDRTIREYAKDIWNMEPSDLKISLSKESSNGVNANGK
# Summary of the method: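 Hepatocytes from male Wistar rats (160-220 g) isolated by two-step perfusion, viability >75%. Seeded at 830,000 cells/well, then cultured 24 h with 100 nM dexamethasone. Incubated 3 h in Hepes-bicarbonate buffer pH 7.4 with 0.1% BSA, 100 nM glucagon and inhibitor at several concentrations. Supernatant glucose measured by glucose oxidase (A492). IC50 taken from % of glucagon-stimulated value, mean of three independent experiments.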
# [3] = target: T3, Glycogen phosphorylase, liver form (Homo sapiens, UniProt P06737); experiment: Inhibition of glycogen phosphorylase in human hepatocytes assessed as decrease in glucagon stimulated glucose release after 3 hrs by glucose oxidase method; assay type: cell-based, Hepatocyte
# T3 sequence (P06737 whole entry): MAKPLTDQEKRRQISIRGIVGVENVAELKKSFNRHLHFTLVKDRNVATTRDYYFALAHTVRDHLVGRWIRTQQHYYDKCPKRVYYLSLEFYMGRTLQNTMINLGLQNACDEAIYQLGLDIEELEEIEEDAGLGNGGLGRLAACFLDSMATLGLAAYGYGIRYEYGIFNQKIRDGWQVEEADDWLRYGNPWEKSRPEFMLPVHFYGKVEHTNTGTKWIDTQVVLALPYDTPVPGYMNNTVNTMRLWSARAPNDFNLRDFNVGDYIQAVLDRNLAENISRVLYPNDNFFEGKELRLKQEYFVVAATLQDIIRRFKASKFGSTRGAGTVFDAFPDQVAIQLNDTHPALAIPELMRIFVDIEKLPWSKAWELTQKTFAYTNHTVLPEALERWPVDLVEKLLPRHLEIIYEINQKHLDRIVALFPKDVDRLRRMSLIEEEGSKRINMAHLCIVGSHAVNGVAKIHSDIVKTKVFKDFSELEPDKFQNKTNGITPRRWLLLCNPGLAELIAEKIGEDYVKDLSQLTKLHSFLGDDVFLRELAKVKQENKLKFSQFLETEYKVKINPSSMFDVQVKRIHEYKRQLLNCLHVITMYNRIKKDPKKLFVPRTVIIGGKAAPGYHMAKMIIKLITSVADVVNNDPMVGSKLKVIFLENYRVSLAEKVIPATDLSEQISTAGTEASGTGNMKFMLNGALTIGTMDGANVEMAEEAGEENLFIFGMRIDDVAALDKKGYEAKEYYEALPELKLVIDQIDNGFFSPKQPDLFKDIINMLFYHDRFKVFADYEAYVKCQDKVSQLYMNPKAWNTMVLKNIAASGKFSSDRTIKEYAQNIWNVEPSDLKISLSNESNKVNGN
# Summary of the method: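 Human hepatocytes isolated by two-step perfusion of surgical liver pieces and seeded at 1×10⁶/well. Glycogen-loaded for 20 h in medium containing insulin, dexamethasone and 4.5 g/L glucose. Then 3 h in glucose-free DMEM with 100 nM glucagon and inhibitor at several concentrations. Supernatant glucose measured by glucose oxidase (A492). IC50 from % of glucagon-stimulated value, triplicates across 3-5 cultures.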
# [4] = target: T3, Glycogen phosphorylase, liver form; experiment: Inhibition of glycogen phosphorylase in human hepatocytes assessed as glucagon stimulated glycogen content after 3 hrs by colorimetric GOD method; assay type: cell-based, Hepatocyte
# Summary of the method: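 Human hepatocytes, glycogen-loaded 20 h, then 3 h in glucose-free DMEM with 100 nM glucagon and inhibitor. Washed cells digested with amyloglucosidase (0.75 UI/mL, acetate pH 4.8) for 2 h at 40 °C. Released glucose quantified by glucose oxidase. IC50 from % of glucagon-stimulated glycogen, triplicates across 3-5 cultures.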
# [5] = target: T1, Glycogen phosphorylase, muscle form; experiment: Competitive inhibition of rabbit muscle glycogen phosphorylase b by Lineweaver-Burk plot analysis in presence of glucose 1-phosphate
# [6] = system: Rattus norvegicus; experiment: Anti-hyperglycemic activity in Zucker fa/fa rat model assessed as decrease in liver glucose production at 7.5 mg/kg, po administered as single dose for 20 mins followed by glucagon challenge measured for 45 mins by glucose oxidase method; assay type: functional; design: scale not given: the % may be the effect or the level left
# Summary of the method: (§1)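 Acute glucagon challenge in male Zucker fa/fa rats, 10-13 weeks old, 3 treated and 3 vehicle per experiment. Single oral dose (7.5-90 mg/kg range; vehicle 4-5 mL/kg po) given 65 min before the final blood glucose reading. Glucagon 200 µg/kg SC. Tail-vein plasma taken at 0, 10, 20 and 45 min, glucose by glucose oxidase. Hepatic glucose production read as 45-min AUC.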
# [7] = system: Rattus norvegicus; experiment: Anti-hyperglycemic activity in Zucker fa/fa rat model assessed as decrease in liver glucose production at 15 mg/kg, po administered as single dose for 20 mins followed by glucagon challenge measured for 45 mins by glucose oxidase method; assay type: functional; design: scale not given: the % may be the effect or the level left; summary of the method: as §1
# [8] = system: Rattus norvegicus; experiment: Anti-hyperglycemic activity in Zucker fa/fa rat model assessed as decrease in liver glucose production at 30 mg/kg, po administered as single dose for 20 mins followed by glucagon challenge measured for 45 mins by glucose oxidase method; assay type: functional; design: scale not given: the % may be the effect or the level left; summary of the method: as §1
# [9] = system: Rattus norvegicus; experiment: Anti-hyperglycemic activity in Zucker fa/fa rat model assessed as decrease in liver glucose production at 60 mg/kg, po administered as single dose for 20 mins followed by glucagon challenge measured for 45 mins by glucose oxidase method; assay type: functional; design: scale not given: the % may be the effect or the level left; summary of the method: as §1
# [10] = system: Rattus norvegicus; experiment: Anti-hyperglycemic activity in Zucker fa/fa rat model assessed as decrease in hepatic glucose production at 30 mg/kg, po administered for 4 days followed by glucagon challenge for 2 days measured for 45 mins; assay type: functional; design: scale not given: the % may be the effect or the level left
# Summary of the method: (§2)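 Male Zucker fa/fa rats, 10-13 weeks old, after 5 days of stabilization; 3 dosed and 3 vehicle controls. Daily oral dosing at 30 mg/kg for 4 days, then glucagon challenge (200 µg/kg, scapular SC). Tail-vein blood taken at 0, 10, 20 and 45 min. Plasma glucose by glucose oxidase, insulin by radioimmunoassay, each expressed as delta from basal. Glucose output given as 45-min AUC.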
# [11] = system: Rattus norvegicus; experiment: Anti-hyperglycemic activity in glucagon challenged Zucker fa/fa rat model assessed as decrease in insulinemia at 30 mg/kg, po administered for 6 days measured for 60 mins post last dose by OGTT relative to control; assay type: functional, organism-based
# Summary of the method: (§3)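 Zucker fa/fa rats received 30 mg/kg po daily for 6 days, with a glucagon challenge after day 4. They were then fasted overnight and given an OGTT (glucose 3 g/kg). Tail-vein plasma glucose measured by glucose oxidase and insulin by radioimmunoassay, each expressed as delta from basal per rat.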
# [12] = system: Rattus norvegicus; experiment: Anti-hyperglycemic activity in glucagon challenged Zucker fa/fa rat model assessed as decrease in glycaemia at 30 mg/kg, po administered for 6 days measured for 60 mins post last dose by OGTT relative to control; assay type: functional, organism-based; summary of the method: as §3
# [13] = system: Rattus norvegicus; experiment: Anti-hyperglycemic activity in po dosed Zucker fa/fa rat model assessed as decrease in liver glucose production administered 20 mins followed by glucagon challenge measured for 45 mins by glucose oxidase method; assay type: functional, organism-based; summary of the method: as §1
# [14] = system: Rattus norvegicus; experiment: Anti-hyperglycemic activity in Zucker fa/fa rat model assessed as decrease in insulin output at 30 mg/kg, po administered for 4 days followed by glucagon challenge for 2 days measured for 45 mins; assay type: functional, organism-based; summary of the method: as §2
IC50 [1],IC50 [2],IC50 [3],IC50 [4],Structure (SMILES),further results
25 µM,,,,OC[C@H]1O[C@@]2(CC(c3cc4ccccc4o3)=NO2)[C@H](O)[C@@H](O)[C@@H]1O,
10 µM,,,,OC[C@H]1O[C@@]2(CC(c3cc4ccccc4s3)=NO2)[C@H](O)[C@@H](O)[C@@H]1O,
5.6 µM,> 100 µM,> 100 µM,> 100 µM,CSc1ccc(C2=NO[C@@]3(C2)O[C@H](CO)[C@@H](O)[C@H](O)[C@H]3O)cc1,
6.1 µM,,,,OC[C@H]1O[C@@]2(CC(c3nc4ccccc4s3)=NO2)[C@H](O)[C@@H](O)[C@@H]1O,
81.3 µM,> 100 µM,> 100 µM,> 100 µM,OC[C@H]1O[C@@]2(CC(c3ccc4c(c3)OCO4)=NO2)[C@H](O)[C@@H](O)[C@@H]1O,
27.7 µM,,,,COc1ccc2cc(C3=NO[C@@]4(C3)O[C@H](CO)[C@@H](O)[C@H](O)[C@H]4O)ccc2c1,
,13.6 µM,2.5 µM,2.38 µM,CC(=O)OC[C@H]1O[C@@]2(CC(c3ccc4ccccc4c3)=NO2)[C@H](OC(C)=O)[C@@H](OC(C)=O)[C@@H]1OC(C)=O,
,,,,O=C1CNC(=O)[C@@]2(N1)O[C@H](CO)[C@@H](O)[C@H](O)[C@H]2O,Ki [5]: 59.7 µM
280 µM,,,,OC[C@H]1O[C@@]2(CC(c3cc4ccccc4[nH]3)=NO2)[C@H](O)[C@@H](O)[C@@H]1O,
800 µM,,,,OC[C@H]1O[C@@]2(CC(c3c[nH]c4ccccc34)=NO2)[C@H](O)[C@@H](O)[C@@H]1O,
1.54 µM,30.1 µM,22.2 µM,13.8 µM,OC[C@H]1O[C@@]2(CC(c3ccc4cc(O)ccc4c3)=NO2)[C@H](O)[C@@H](O)[C@@H]1O,
80.5 µM,> 100 µM,> 100 µM,> 100 µM,OC[C@H]1O[C@@]2(CC(c3cc4ccccc4c4ccccc34)=NO2)[C@H](O)[C@@H](O)[C@@H]1O,
325 µM,> 100 µM,> 100 µM,> 100 µM,COc1cc(OC)cc(C2=NO[C@@]3(C2)O[C@H](CO)[C@@H](O)[C@H](O)[C@H]3O)c1,
13.3 µM,> 100 µM,> 100 µM,> 100 µM,OC[C@H]1O[C@@]2(CC(c3ccc4c(c3)OCCO4)=NO2)[C@H](O)[C@@H](O)[C@@H]1O,
,36 µM,20 µM,14.2 µM,OC[C@H]1O[C@@]2(CC(c3ccc4ccccc4c3)=NO2)[C@H](O)[C@@H](O)[C@@H]1O,Activity [6]: 3%; Activity [7]: 18%; Activity [8]: 30%; Activity [9]: 33%; Activity [10]: 19%; Activity [11]: Active; Activity [12]: inactive; Activity [13]: Dose-dependent effect; Activity [14]: Active

# Source: ChEMBL document CHEMBL3763106, “Glucose-derived spiro-isoxazolines are anti-hyperglycemic agents against type 2 diabetes through glycogen phosphorylase inhibition” (Eur J Med Chem, 2016)
